Experiments:
[1] = Cytotoxicity against human A549 cells assessed as reduction in cell viability incubated for 72 hrs by SRB assay; assay type: functional, cell-based; details: A549, 72 h
In short: (§1)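 Cytotoxicity was tested against the HL-60 human leukemia and A-549 human lung adenocarcinoma lines, with adriamycin as the positive control. Potency was expressed as IC50.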

[2] = Cytotoxicity against human HL60 cells assessed as reduction in cell viability after 72 hrs by MTT assay; assay type: functional, cell-based; details: HL-60, 72 h; in short: as §1
[3] = target: T1, Tyrosine-protein phosphatase non-receptor type 1 (Homo sapiens, UniProt P18031); test: Inhibition of PTP1B (unknown origin) using pNPP as substrate after 3 mins by colorimetric analysis
T1 sequence (P18031 whole entry): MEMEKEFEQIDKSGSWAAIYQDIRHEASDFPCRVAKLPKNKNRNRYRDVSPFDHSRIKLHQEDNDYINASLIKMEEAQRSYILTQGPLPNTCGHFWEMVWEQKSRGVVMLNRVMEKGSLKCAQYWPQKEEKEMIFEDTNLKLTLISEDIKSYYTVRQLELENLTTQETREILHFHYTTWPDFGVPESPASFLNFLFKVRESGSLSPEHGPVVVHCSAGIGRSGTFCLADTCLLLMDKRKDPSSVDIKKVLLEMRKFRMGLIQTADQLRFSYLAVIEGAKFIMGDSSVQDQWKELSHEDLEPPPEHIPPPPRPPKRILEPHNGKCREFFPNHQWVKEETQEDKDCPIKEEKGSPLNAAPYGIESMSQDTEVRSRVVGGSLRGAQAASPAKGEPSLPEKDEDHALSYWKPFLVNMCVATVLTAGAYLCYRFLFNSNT

| IC50 [3] | SMILES | IC50 [1] | IC50 [2] |
| --- | --- | --- | --- |
| – | CC(C)C[C@H](c1c(O)c(C=O)c(O)c(C=O)c1O)[C@@H]1CC[C@@](C)(O)[C@@H]2[C@@H]3[C@H](CC[C@]21C)C3(C)C | > 10 µM | > 10 µM |
| – | CC(=O)CC[C@@H]1[C@H]([C@H]2C(=O)CC[C@]2(C)[C@H](CC(C)C)c2c(O)c(C=O)c(O)c(C=O)c2O)C1(C)C | > 10 µM | > 10 µM |
| 4.3 µM | CC(C)C[C@@H](c1c(O)c(C=O)c(O)c(C=O)c1O)[C@H]1CC[C@@H](C)[C@@]2(C)C1=CC[C@@H]1[C@H]2C1(C)C | – | – |
| 4.5 µM | CC1=C2CC[C@](C)([C@@H](CC(C)C)c3c(O)c(C=O)c(O)c(C=O)c3O)[C@H]2[C@H]2[C@@H](CC1)C2(C)C | > 10 µM | > 10 µM |
| – | CC(C)C[C@H](c1c(O)c(C=O)c(O)c(C=O)c1O)[C@@]1(C)CC[C@H]2C1=C[C@H](C(C)(C)O)CC[C@H]2C | > 10 µM | > 10 µM |
| 3 µM | CC(C)C[C@H](c1c(O)c(C=O)c(O)c(C=O)c1O)[C@@]1(C)CC=C2[C@H](C)CC[C@@H]3[C@H]([C@@H]21)C3(C)C | > 10 µM | > 10 µM |
| 2.9 µM | C=C(C)[C@@H]1C=C2[C@@H](C)CC[C@@H]([C@@H](CC(C)C)c3c(O)c(C=O)c(O)c(C=O)c3O)[C@]2(C)CC1 | – | – |
| 1.6 µM | CC(C)C[C@@H](c1c(O)c(C=O)c(O)c(C=O)c1O)[C@@]1(C)CCC2=C1[C@H]1[C@@H](CC[C@H]2C)C1(C)C | > 10 µM | > 10 µM |
| – | CC(C)C[C@@H](c1c(O)c(C=O)c(O)c(C=O)c1O)[C@@H]1CC[C@@](C)(O)[C@@H]2[C@@H]3[C@H](CC[C@]21C)C3(C)C | > 10 µM | > 10 µM |
| – | CC(C)CC(c1c(O)c(C=O)c(O)c(C=O)c1O)[C@@]1(C)CC[C@H]2C1=C[C@H](C(C)(C)O)CC[C@H]2C (some centres not stated) | > 10 µM | > 10 µM |
| 1.8 µM | CC(C)C[C@@H](c1c(O)c(C=O)c(O)c(C=O)c1O)[C@@]1(C)CC=C2[C@H](C)CC[C@@H]3[C@H]([C@@H]21)C3(C)C | > 10 µM | > 10 µM |
| 4.1 µM | CO[C@]1(C)CC[C@@H]2[C@H]([C@H]3[C@H]1CC[C@]3(C)[C@@H](CC(C)C)c1c(O)c(C=O)c(O)c(C=O)c1O)C2(C)C | > 10 µM | > 10 µM |
| 1.3 µM | CC(C)C[C@H](c1c(O)c(C=O)c(O)c(C=O)c1O)[C@H]1CC[C@@H](C)[C@@]2(C)C1=CC[C@@H]1[C@H]2C1(C)C | – | – |
| – | CC(C)CC(c1c(O)c(C=O)c(O)c(C=O)c1O)C1CC[C@@H](C)C2=C[C@H](C(C)(C)O)CC[C@]21C (some centres not stated) | > 10 µM | > 10 µM |
| 4.3 µM | CC(C)CC(=O)c1c(O)c(C=O)c(O)c(C[C@@]2(C)CC[C@H]3C2=C[C@H](C(C)(C)O)CC[C@H]3C)c1O | > 10 µM | > 10 µM |
| 5.6 µM | CC(C)C[C@@H](c1c(O)c(C=O)c(O)c(C=O)c1O)[C@@]1(C)CC[C@@H]2[C@@H]1[C@H]1[C@@H](CC[C@]2(C)O)C1(C)C | > 10 µM | > 10 µM |
| – | CC(C)C[C@@H](c1c(O)c(C=O)c(O)c(C=O)c1O)[C@@]1(C)CC[C@@H]2[C@@H]1[C@H]1[C@@H](CC[C@@]2(C)O)C1(C)C [MACROCARPAL A] | > 10 µM | > 10 µM |
| – | CC(C)C[C@H](c1c(O)c(C=O)c(O)c(C=O)c1O)[C@@]1(C)CC[C@@H]2[C@@H]1[C@H]1[C@@H](CC[C@@]2(C)O)C1(C)C [MACROCARPAL B] | > 10 µM | > 10 µM |
| – | C=C1CC[C@@H]2[C@H]([C@H]3[C@H]1CC[C@]3(C)[C@@H](CC(C)C)c1c(O)c(C=O)c(O)c(C=O)c1O)C2(C)C [MACROCARPAL C] | > 10 µM | > 10 µM |

Source: ChEMBL document CHEMBL3853289, “Eucarobustols A-I, Conjugates of Sesquiterpenoids and Acylphloroglucinols from Eucalyptus robusta” (J Nat Prod, 2016)
